Results reported in ChEMBL document CHEMBL1781937, “Antioxydant activity of β-carboline derivatives in the LDL oxidation model” (2011).

Tests used:
[1] = Antioxidant activity against copper-induced LDL-oxidation assessed as length of lag phase of oxidative procedure of LDL at 0.1 to 10 uM measured every 10 mins for 8 hrs by spectrophotometry relative to 1 uM of copper; type: functional
Outline: (§1)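 Copper oxidation of LDL: LDL isolated by NaBr density ultracentrifugation (1.019–1.063 g/mL) and dialysed in 0.01 M PBS pH 7.4 under N2 at 4 °C. 20 µL of 16.6 µM CuSO4 is added to 160 µL LDL (125 µg protein/mL) with compound (0.1–10 µM) or PBS at 30 °C. A234 is read every 10 min for 8 h. R is the compound lag phase divided by the control lag phase.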

[2] = Antioxidant activity against CuSO4-induced LDL-oxidation assessed as increase in lag phase of conjugated diene formation by 1.5 times measured every 10 mins for 8 hrs by spectrophotometry analysis
[3] = Antioxidant activity in BAEC assessed as protection against air-oxidized LDL-induced cell death at 10 uM pretreated for 24 hrs before air-oxidized LDL challenge measured after 16 hrs by lactate dehydrogenase release assay (reference value: 22.76 +/- 1.53 %); type: functional, Bos taurus
[4] = Antioxidant activity against copper-induced LDL-oxidation assessed as length of lag phase of oxidative procedure of LDL at 0.1 to 10 uM measured every 10 mins for 8 hrs by spectrophotometry relative to 5 uM of copper; type: functional; outline: as §1
[5] = Antioxidant activity against APPH-induced LDL-oxidation assessed as length of lag phase of oxidative procedure of LDL at 0.1 to 10 uM measured every 10 mins for 8 hrs by spectrophotometry relative to 1 uM of APPH; type: functional
Outline: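 AAPH oxidation of LDL: LDL isolated by NaBr density ultracentrifugation (1.019–1.063 g/mL) and dialysed in 0.01 M PBS pH 7.4 under N2 at 4 °C. 160 µL LDL (125 µg protein/mL) is mixed with 20 µL of 2 mM AAPH and compound (0.1–10 µM) at 30 °C. Conjugated dienes are read at 234 nm every 10 min for 8 h. R is the lag phase with compound divided by the control lag phase.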

Compound | Ratio [1] | ED50 [2] | Activity [3] | Activity [4] | Activity [5]
CCc1ccc2[nH]c3c(c2c1)CCNC3c1cccc(O)c1 (stereo not drawn) | 2.7 | < 0.1 µM | 13.31% | > 5 | 2.6
CCc1ccc2[nH]c3c(c2c1)CCNC3c1cc(OC)c(OC)c(OC)c1 (stereo not drawn) | 1 | 10 µM | – | 1.1 | –
CCCN1CCc2c([nH]c3ccc(CC)cc23)C1c1ccc(OC)c(OC)c1 (stereo not drawn) | 1.1 | 2 µM | – | 1.8 | –
COc1cccc(C2NCCc3c2[nH]c2ccc(OCc4ccccc4)cc32)c1 (stereo not drawn) | 1.1 | 5 µM | – | 1.5 | –
CCCN1CCc2c([nH]c3ccc(OCc4ccccc4)cc23)C1c1cccc(OC)c1 (stereo not drawn) | 2.4 | 0.1 µM | 13.22% | 4.4 | 2.4
CCc1ccc2[nH]c3c(c2c1)CCNC3c1ccc(OCc2ccccc2)c(OCc2ccccc2)c1 (stereo not drawn) | 1 | 7 µM | – | 1.4 | 1
CCCN1CCc2c([nH]c3ccc(CC)cc23)C1c1ccc(O)c(O)c1 (stereo not drawn) | 2.7 | < 0.1 µM | 13.19% | > 5 | 2.7
CCc1ccc2[nH]c3c(c2c1)CCNC3c1ccc(OC)cc1 (stereo not drawn) | 1 | 9 µM | – | 1.2 | –
CCCN1CCc2c([nH]c3ccc(CC)cc23)C1c1ccc(OC)cc1 (stereo not drawn) | 1 | 3 µM | – | 1.7 | –
CCCN1CCc2c([nH]c3ccc(CC)cc23)C1c1cccc(OC)c1 (stereo not drawn) | 1.2 | 4 µM | 15.32% | 1.6 | –
CCCN1CCc2c([nH]c3ccc(CC)cc23)C1c1ccccc1OC (stereo not drawn) | 1 | 4 µM | – | 1.6 | –
CCC(=O)N1CCc2c([nH]c3ccc(CC)cc23)C1c1cccc(OC)c1 (stereo not drawn) | 1 | 9 µM | – | 1.2 | –
CCc1ccc2[nH]c3c(c2c1)CCN(C(=O)OCc1ccccc1)C3c1ccc(OCc2ccccc2)c(OCc2ccccc2)c1 (stereo not drawn) | 1.1 | 8 µM | – | 1.3 | –
CCCN1CCc2c([nH]c3ccc(CC)cc23)C1c1cccc(OCc2ccccc2)c1 (stereo not drawn) | 2.2 | 0.1 µM | 13.42% | 4.2 | 2.3
CCCN1CCc2c([nH]c3ccc(CC)cc23)C1c1cccc(O)c1 (stereo not drawn) | 2.8 | < 0.1 µM | 13.2% | > 5 | 2.7
CCc1ccc2[nH]c3c(c2c1)CCNC3c1cc(C(C)(C)C)c(O)c(C(C)(C)C)c1 (stereo not drawn) | 2.8 | < 0.1 µM | 13.26% | > 5 | 2.7

Compound | Ratio [1] | ED50 [2] | Activity [3] | Activity [4] | Activity [5]
CCCN1CCc2c([nH]c3ccc(CC)cc23)C1c1cc(OC)c(OC)c(OC)c1 (stereo not drawn) | 1.2 | 2 µM | – | 1.8 | –
CCc1ccc2[nH]c3c(c2c1)CCNC3c1ccc(OC)c(OC)c1 (stereo not drawn) | 1 | 10 µM | – | 1.1 | –
CCc1ccc2[nH]c3c(c2c1)CCNC3c1ccc(O)c(O)c1 (stereo not drawn) | 2.8 | < 0.1 µM | 13.3% | > 5 | 2.6
CCc1ccc2[nH]c3c(c2c1)CCNC3c1ccc(OC)c(OC)c1OC (stereo not drawn) | 1 | 9 µM | – | 1.2 | –
CCc1ccc2[nH]c3c(c2c1)CCNC3c1cccc(OCc2ccccc2)c1 (stereo not drawn) | 1 | 7 µM | 13.29% | 1.4 | 1
CCCN1CCc2c([nH]c3ccc(CC)cc23)C1c1cc(C(C)(C)C)c(O)c(C(C)(C)C)c1 (stereo not drawn) | 2.7 | < 0.1 µM | 13.21% | > 5 | 2.6
CCc1ccc2[nH]c3c(c2c1)CCNC3c1ccccc1OC (stereo not drawn) | 1.2 | 7 µM | – | 1.4 | –
CCc1ccc2[nH]c3c(c2c1)CCNC3c1cccc(OC)c1 (stereo not drawn) | 1.1 | 9 µM | – | 1.2 | –
CCCN1CCc2c([nH]c3ccc(CC)cc23)C1c1ccc(OCc2ccccc2)c(OCc2ccccc2)c1 (stereo not drawn) | 1.3 | 3 µM | – | 1.8 | –
CCc1ccc2[nH]c3c(c2c1)CCN(C(=O)OCc1ccccc1)C3c1cccc(OCc2ccccc2)c1 (stereo not drawn) | 1 | 10 µM | – | 1 | –
CCCCCCCCCN1CCc2c([nH]c3ccc(CC)cc23)C1c1cccc(OC)c1 (stereo not drawn) | 1 | 9 µM | – | 1.2 | –
CCc1ccc2[nH]c3c(c2c1)CCNC3c1ccc2c(c1)OCCO2 (stereo not drawn) | 1 | 10 µM | – | 1.1 | –
CCCCCN1CCc2c([nH]c3ccc(CC)cc23)C1c1cccc(OC)c1 (stereo not drawn) | 1 | 9 µM | – | 1.2 | –
CCCN1CCc2c([nH]c3ccc(CC)cc23)C1c1ccc2c(c1)OCCO2 (stereo not drawn) | 1 | 9 µM | – | 1.2 | –
CCCN1CCc2c([nH]c3ccc(O)cc23)C1c1cccc(OC)c1 (stereo not drawn) | 1.9 | 0.2 µM | 14.02% | 3.2 | 2.1
CCc1ccc2[nH]c3c(c2c1)CCN(C)C3c1cccc(OC)c1 (stereo not drawn) | 1 | 1 µM | – | 1.9 | –
